Converted amounts (≈) assume the structure as drawn. The source made the active and inactive calls. The calls are words filed in the database; no cut-off is given here.
What was measured:
Orexin receptor type 2 = biological target: T1, Orexin receptor type 2 (Homo sapiens, UniProt O43614); experiment: Displacement of [125I]-Orexin A from human OX2R expressed in CHO cells after 30 mins by topcount analysis; format: cell-based
T1 sequence (O43614 whole entry): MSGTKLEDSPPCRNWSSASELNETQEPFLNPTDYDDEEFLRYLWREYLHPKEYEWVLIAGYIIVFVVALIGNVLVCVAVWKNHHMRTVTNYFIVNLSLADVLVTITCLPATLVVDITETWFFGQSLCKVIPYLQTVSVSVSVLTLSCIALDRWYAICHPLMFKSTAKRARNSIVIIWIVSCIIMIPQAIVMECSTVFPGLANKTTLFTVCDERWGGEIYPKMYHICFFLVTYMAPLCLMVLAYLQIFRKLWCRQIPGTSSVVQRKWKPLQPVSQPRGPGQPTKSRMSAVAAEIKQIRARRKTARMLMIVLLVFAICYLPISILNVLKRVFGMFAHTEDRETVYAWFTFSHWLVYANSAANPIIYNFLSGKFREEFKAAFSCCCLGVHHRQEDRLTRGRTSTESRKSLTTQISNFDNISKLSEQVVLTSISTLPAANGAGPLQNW

[1] = biological target: T2, Orexin/Hypocretin receptor type 1 (Homo sapiens, UniProt O43613); experiment: Displacement of [125I]-Orexin A from human OX1R expressed in CHO cells after 30 mins by topcount analysis; format: cell-based
T2 sequence (O43613 whole entry): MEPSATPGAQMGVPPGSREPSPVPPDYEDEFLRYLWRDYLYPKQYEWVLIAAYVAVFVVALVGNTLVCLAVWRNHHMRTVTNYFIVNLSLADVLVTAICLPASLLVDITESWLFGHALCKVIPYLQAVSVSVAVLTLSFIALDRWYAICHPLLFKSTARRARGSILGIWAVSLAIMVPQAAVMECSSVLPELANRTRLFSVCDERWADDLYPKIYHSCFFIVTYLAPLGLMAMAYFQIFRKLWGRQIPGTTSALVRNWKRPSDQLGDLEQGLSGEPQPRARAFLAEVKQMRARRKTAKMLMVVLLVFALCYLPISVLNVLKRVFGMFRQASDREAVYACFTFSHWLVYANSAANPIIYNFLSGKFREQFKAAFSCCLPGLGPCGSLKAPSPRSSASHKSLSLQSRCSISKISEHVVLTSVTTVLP
Method in brief: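 Membranes from CHO cells expressing human OX1R, […] per well, in 25 mM HEPES pH 7.5 with MgCl2, CaCl2, 0.5% BSA, sodium azide, Tween 20; incubated with [125I]-orexin A 30 min at rt on scintillation plate, washed, counted. Nonspecific binding with excess unlabelled orexin A; % inhibition from DPM; mean of 3 wells, single measurement.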

[2] = Ratio of efflux ratio of permeability in pig LLC-MDR1 cells to efflux ratio of permeability in pig LLC-PK1 cells; format: ADME, cell-based, Sus scrofa
Method in brief: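 LLC-PK1 and MDR1-transfected LLC-PK1 cells grown 5 days on porous inserts (5% CO2, 37 °C). Monolayers preincubated 2 h in HBSS with 10 mM HEPES; compound added apical or basal, 2 h at 37 °C. Receiver side sampled, quantified by LC/MS; Papp from permeated amount, time, initial concentration and membrane area.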

[3] = Aqueous solubility of the compound in PBS at pH 7.4 after 15 mins by HPLC method; format: physicochemical
Mus musculus [4] = experiment: Induction of REM sleep in C57BL/6NCrlCrlj mouse at 30 to 100 mg/kg, po up to 3 hrs by EEG/EMG analysis; format: functional, organism-based
Method in brief: (§1)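 Mice with EEG/EMG recording dosed orally (30 or 100 mg/kg, vehicle 10% Cremophor EL, 5% DMSO in saline; n = 7) immediately before lights out. Signals sampled at 128 Hz, 50 Hz filtered; 10-s epochs auto-scored as wake, non-REM or REM, then checked by a blinded observer. Minutes summed hourly and over 3 h; one-way ANOVA with Dunnett versus vehicle.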

Mus musculus [5] = experiment: Induction of sleep in po dosed C57BL/6NCrlCrlj mouse assessed as reduction in wakefulness time up to 3 hrs by EEG/EMG analysis; format: functional, organism-based; method in brief: as §1
Mus musculus [6] = experiment: Reduction in locomotor activity in ddY mouse model at 100 mg/kg, po after 1 hr; format: functional, organism-based; design: dose 100 mg/kg
Method in brief: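 Male ddY mice kept on 12-h light/dark cycle; oral 10, 30 or 100 mg/kg (DMSO stock diluted twentyfold in 10% Cremophor EL/saline), n = 8 per dose, vehicle n = 16. Ambulation counted as infrared beam breaks in an open-field box over 1 h after dosing; mean ± SEM, one-way ANOVA with Dunnett versus vehicle.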

Mus musculus [7] = experiment: Induction of non-REM sleep in po dosed C57BL/6NCrlCrlj mouse up to 3 hrs by EEG/EMG analysis; format: functional, organism-based; method in brief: as §1
[8] = Drug uptake in CSF of C57BL/6N mouse at 100 mg/kg, po after 3 hrs; format: ADME, organism-based, Cerebrospinal fluid; design: dose 100 mg/kg, route oral; details: read-out: Drug uptake
Method in brief: (§2)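 Male C57BL/6N mice given single oral 100 mg/kg (suspension in 0.5% methylcellulose, or saline/Cremophor EL/DMSO 85:10:5). At 1 or 3 h, CSF taken from cisterna magna under pentobarbital, then aortic blood for plasma. Samples protein-precipitated with methanol/acetonitrile plus propranolol internal standard; LC/MS/MS in positive MRM mode, 1/x²-weighted calibration; mean ± SEM.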

[9] = Drug uptake in CSF of C57BL/6N mouse at 100 mg/kg, po after 1 hr; format: ADME, organism-based, Cerebrospinal fluid; design: dose 100 mg/kg, route oral; details: read-out: Drug uptake; method in brief: as §2
[10] = Plasma concentration in C57BL/6N mouse at 100 mg/kg, po after 3 hrs; format: ADME, organism-based; design: dose 100 mg/kg, route oral; method in brief: as §2
[11] = Plasma concentration in C57BL/6N mouse at 100 mg/kg, po after 1 hr; format: ADME, organism-based; design: dose 100 mg/kg, route oral; method in brief: as §2
Mus musculus [12] = experiment: Induction of non-REM sleep in C57BL/6NCrlCrlj mouse at 100 mg/kg up to 3 hrs by EEG/EMG analysis; format: functional, organism-based; design: dose 100 mg/kg
Method in brief: (§3)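 Oral dosing immediately before lights out, vehicle 10% Cremophor EL, 5% DMSO in saline (n = 7 per group). EEG/EMG amplified, filtered (50 Hz line), sampled at 128 Hz. Recordings were scored automatically in 10-s epochs as wakefulness, non-REM or REM sleep and checked by a blinded observer. Minutes were summed over 3 h from dosing relative to vehicle, with one-way ANOVA and Dunnett test.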

Mus musculus [13] = experiment: Induction of sleep in C57BL/6NCrlCrlj mouse assessed as reduction in wakefulness time at 100 mg/kg up to 3 hrs by EEG/EMG analysis; format: functional, organism-based; design: dose 100 mg/kg; method in brief: as §3

Row | Structure (SMILES) | Ki (Orexin receptor type 2) | Ki [1] | Ratio [2] | solubility at 0.25 h [3] | other results
1 | COc1ccc(OC[C@@]2(c3ccccc3)C[C@H]2C(=O)N(C)c2ccccc2)cc1OC | 4680 nM | 7540 nM |  |  | 
2 | COc1ccc(OC[C@@]2(c3ccccc3)C[C@H]2C(=O)Cc2ccccc2)cc1OC | > 10000 nM | > 10000 nM |  |  | 
3 | COc1ccc(OC[C@@]2(c3ccccc3)C[C@H]2C(=O)Nc2ccccn2)cc1 | 588 nM | 5540 nM |  |  | 
4 | COc1ccc(OC[C@@]2(c3ccccc3)C[C@H]2C(=O)N2CCCc3ccccc32)cc1OC | > 10000 nM | > 10000 nM |  |  | 
5 | COc1ccc(OC[C@@]2(c3ccccc3)C[C@H]2C(=O)Nc2ccc(C#N)cn2)cc1OC (racemic) | 14 nM | 123 nM | 1.1 | 22 µM (≈ 9.45 µg/mL) | 
6 | COc1ccc(OC[C@@]2(c3ccccc3)C[C@H]2C(=O)Nc2ccncc2)cc1OC | 85 nM | 1420 nM | 4.9 |  | 
7 | COc1ccc(OC[C@@]2(c3ccccc3)C[C@H]2C(=O)Nc2ncc(C)s2)cc1OC | 35 nM | 291 nM | 2.4 | < 1 µM | 
8 | COc1ccc(OCC2(c3ccccc3)CC2C(=O)Nc2ccc(C#N)cn2)cc1OC (single isomer, unassigned; (+)) | > 2000 nM | > 2000 nM |  |  | 
9 | COc1ccc(OC[C@@]2(c3ccccc3)C[C@H]2C(=O)Nc2nc(C)cs2)cc1OC | 14 nM | 832 nM | 1.5 | 11 µM (≈ 4.67 µg/mL) | 
10 | COc1ccc(OC[C@@]2(c3ccccc3)C[C@H]2C(=O)c2ccccc2)cc1OC | 8650 nM | > 10000 nM |  |  | 
11 | COc1ccc(OCC2(c3ccccc3)CC2C(=O)Nc2ccc(C#N)cn2)cc1OC (single isomer, unassigned; (-)) [listing 1 of 2 here] |  |  |  |  | Activity (Mus musculus [4]): inactive; Activity (Mus musculus [5]): Dose-dependent effect; Activity (Mus musculus [6]): Active; Activity (Mus musculus [7]): Dose-dependent effect
12 | Cc1nc(C(=O)N2CCCC[C@H]2CNC(=O)c2cccc3occc23)c(-c2ccc(F)cc2)s1 [SB-649868] | 8.5 nM |  |  |  | 
13 | COc1ccc(OC[C@@]2(c3ccccc3)C[C@H]2C(=O)Nc2cc(C)on2)cc1OC | 28 nM | 505 nM |  | < 1 µM | 
14 | COc1ccc([C@]2(COc3ccccc3)C[C@H]2C(=O)Nc2ccccn2)cc1OC | 129 nM | > 10000 nM |  |  | 
15 | COc1ccc(OCC2(c3ccccc3)CC2C(=O)Nc2ccc(C#N)cn2)cc1OC (single isomer, unassigned; (-)) [listing 2 of 2 here] | 5 nM | 106 nM | 1.1 | 15 µM (≈ 6.44 µg/mL) | concentration at 3 h [8]: 94 nM; concentration at 1 h [9]: 245 nM; concentration at 3 h [10]: 3740 nM; concentration at 1 h [11]: 9900 nM
16 | COc1ccc(OC[C@@]2(c3ccccc3)C[C@H]2C(=O)NC2CCCCC2)cc1OC | 7850 nM | 2990 nM |  |  | 
17 | COc1ccc(OC[C@@]2(c3ccccc3)C[C@H]2C(=O)Nc2ccccn2)cc1OC | 36 nM | 1070 nM | 0.9 | 32 µM (≈ 12.9 µg/mL) | 
18 | COc1ccc(OC[C@@]2(c3ccccc3)C[C@H]2C(=O)Nc2cc(C#N)ccn2)cc1OC | 34 nM | 103 nM | 1 | 10 µM (≈ 4.29 µg/mL) | 
19 | COc1cccc(OC[C@@]2(c3ccccc3)C[C@H]2C(=O)Nc2ccccn2)c1 | 1330 nM | > 10000 nM |  |  | 
20 | COCc1ccc(OC[C@@]2(c3ccccc3)C[C@H]2C(=O)Nc2ccccn2)cc1OC | 3340 nM | 772 nM |  |  | 
21 | COc1ccc(OC[C@@]2(c3ccccc3)C[C@H]2C(=O)Nc2ccccc2)cc1OC | 7.2 nM | 7.2 nM | 0.6 | 2 µM (≈ 0.807 µg/mL) | 
22 | COc1ccc(OC[C@@]2(c3ccccc3)C[C@H]2CNc2ccccc2)cc1OC | 4230 nM | 4160 nM |  |  | 
23 | O=C(Nc1ccccn1)[C@@H]1C[C@@]1(COc1ccccc1)c1ccccc1 | 967 nM | 6840 nM |  |  | 
24 | COCc1cc(OC[C@@]2(c3ccccc3)C[C@H]2C(=O)Nc2ccccn2)ccc1OC | 384 nM | 747 nM |  |  | 
25 | Cc1ccc(-c2nc3ccc(C)cn3c2CC(=O)N(C)C)cc1 |  |  |  |  | Activity (Mus musculus [12]): Active; Activity (Mus musculus [13]): Active
26 | COc1ccc(OC[C@@]2(c3ccccc3)C[C@H]2C(=O)Nc2cccnc2)cc1OC | 51 nM | 206 nM | 3.4 |  | 

Source: ChEMBL document CHEMBL3351489, “Design, synthesis, and structure-activity relationships of a series of novel N-aryl-2-phenylcyclopropanecarboxamide that are potent and orally active orexin receptor antagonists” (Bioorg Med Chem, 2014)
